Data on 47 compounds can be found in ChEMBL document CHEMBL4376827, “Structure-Activity Relationship Studies To Identify Affinity Probes in Bis-aryl Sulfonamides That Prolong Immune Stimuli” (J Med Chem, 2019).

SMILES strings stand for the structures.

For series [1], the species on record is Homo sapiens. Kind of series: Activation of LPS-induced NF-kappaB activity in human THP1-Blue-NF-kappaB cells assessed as increase in SEAP reporter activity at 5 uM incubated for 20 hrs by quanti-blue SEAP assay relative to control. The essentials: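 THP1-Blue NF-κB cells, 10^5/well, in RPMI with 10% FBS, pen/strep and Normocin. Compound (5 μM single point or graded concentrations, 0.05% DMSO) is added together with LPS; methods give final LPS 10 μg/mL, table footnote gives 10 ng/mL. Supernatant SEAP is read after 20 h by QuantiBlue colorimetry at 630 nm.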

Series [2] is filed under the species Homo sapiens. Kind of series: Activation of IFNalpha signalling in human ISRE-bla-THP1 cells assessed as increase in type-1 IFN-alpha induced ISRE activity at 5 uM preincubated for 16 hrs followed by CCF4-AM substrate addition and measured after 3 hrs by FRET based assay relative to control. In kind it is cell-based. Put shortly: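 ISRE-bla THP-1 cells, 5×10^4/well, in RPMI with 10% dialyzed FBS, 0.1 mM non-essential amino acids, 1 mM pyruvate and pen/strep. Cells are co-treated with IFN-α (final 100 U/mL) and compound: 5 μM single point or graded concentrations, 0.05% DMSO. After 16 h, CCF4-AM is added for 3 h at RT in the dark.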

The next series relates to THP-1. Description: Cytotoxicity against human THP1 cells assessed as reduction in cell viability at 5 uM incubated for 18 hrs by MTT assay relative to control. The conditions noted are these: thp-1, 18 h.

With `CCCCCCCCCCCCN(c1cc(OC)c(Cl)cc1OC)S(=O)(=O)c1ccc(OCC)cc1`, the Activity in the series filed under Homo sapiens [1] is 97%; in the series listed under Homo sapiens [2], 100%; in the series with THP-1, 93%.
With `CCOc1ccc(S(=O)(=O)Nc2cc(OC)c(N=[N+]=[N-])cc2OC)cc1`, the Activity worked out at 215% in the series listed under Homo sapiens [1], 201% in the series listed under Homo sapiens [2] and 76.6% in the series with THP-1.
For `COc1cc(NS(=O)(=O)c2ccc(Oc3ccccc3)cc2)c(OC)cc1Cl` the same measures were 98%, 95% and 91.3%.
As for `CCOc1ccc(S(=O)(=O)Nc2ccc(Cl)c(OC)c2)cc1`, the values for the Activity in the series filed under Homo sapiens [1], in the series filed under Homo sapiens [2] and in the series on THP-1 were 126%, 99% and 83.7%, respectively.
Turning to `COc1cc(NS(=O)(=O)c2ccc([N+](=O)[O-])cc2)c(OC)cc1Cl`, the values for the Activity in the series filed under Homo sapiens [1], in the series filed under Homo sapiens [2] and in the series with THP-1 were 101%, 103% and 97.4%, respectively.
For the compound `C#CCN(c1cc(OC)c(N=[N+]=[N-])cc1OC)S(=O)(=O)c1ccc(OCC)cc1`, the Activity in the series listed under Homo sapiens [1] stood at 217%; in the series listed under Homo sapiens [2], 182%; with THP-1, 73.4%.
With `CCOc1ccc(S(=O)(=O)Nc2cc(OC)c(N)cc2OC)cc1`, the Activity amounted to 101% in the series filed under Homo sapiens [1], 102% in the series listed under Homo sapiens [2] and 92.2% in the series on THP-1.
Taken in the same sequence, the figures for `COc1cc(NS(=O)(=O)c2ccccc2OC)c(OC)cc1Cl` were 96%, 101% and 92.1%.
Consider `C#CCCN(c1cc(OC)c(Cl)cc1OC)S(=O)(=O)c1ccc(OCC)cc1`, for which the figures for the Activity in the series filed under Homo sapiens [1], in the series listed under Homo sapiens [2] and in the series on THP-1 were 206%, 201% and 70.1%, respectively.
As to `CCOc1ccc(S(=O)(=O)Nc2cc(OC)c(Cl)c(OC)c2)cc1`, the Activity was 179% in the series filed under Homo sapiens [1], 218% in the series listed under Homo sapiens [2] and 71.4% in the series with THP-1.
Take `COc1cccc(S(=O)(=O)Nc2cc(OC)c(Cl)cc2OC)c1`: the Activity in the series listed under Homo sapiens [1] was 116%; in the series listed under Homo sapiens [2] it was 104%; in the series with THP-1, 79.6%.
For `CCOC(=O)CCCN(c1cc(OC)c(Cl)cc1OC)S(=O)(=O)c1ccc(OCC)cc1` the same measures were 199%, 199% and 80.1%.
Taken in the same sequence, the figures for `CCCCCCCN(c1cc(OC)c(Cl)cc1OC)S(=O)(=O)c1ccc(OCC)cc1` were 108%, 95% and 90.4%.
Consider `CCOC(=O)CN(c1cc(OC)c(Cl)cc1OC)S(=O)(=O)c1ccc(OCC)cc1`, for which the Activity in the series listed under Homo sapiens [1] came out at 202%; in the series filed under Homo sapiens [2] it was 184%; in the series on THP-1, 81.4%.
For the compound `CCCc1ccc(S(=O)(=O)Nc2cc(OC)c(Cl)cc2OC)cc1`, the Activity in the series filed under Homo sapiens [1] is 102%; in the series listed under Homo sapiens [2], 103%; in the series on THP-1, 85.7%.
`COc1cc(NS(=O)(=O)c2ccc(CN)cc2)c(OC)cc1Cl`: the Activity in the series listed under Homo sapiens [1] was 103%; in the series filed under Homo sapiens [2] it was 111%; in the series with THP-1, 97%.
Turning to `CCCCCCN(c1cc(OC)c(Cl)cc1OC)S(=O)(=O)c1ccc(OCC)cc1`, the Activity in the series filed under Homo sapiens [1] came out at 81%; in the series listed under Homo sapiens [2], 99%; in the series on THP-1, 95.2%.
Regarding `CCOc1ccc(S(=O)(=O)N(CCCN)c2cc(OC)c(N=[N+]=[N-])cc2OC)cc1.Cl`, the Activity in the series listed under Homo sapiens [1] came to 138%; in the series filed under Homo sapiens [2], 117%; with THP-1 it was 68.9%.
With `C#CCOCCOCCOCCN(c1cc(OC)c(Cl)cc1OC)S(=O)(=O)c1ccc(OCC)cc1`, the Activity is 107% in the series filed under Homo sapiens [1], 130% in the series listed under Homo sapiens [2] and 73.7% in the series with THP-1.
On to `CCCCN(c1cc(OC)c(Cl)cc1OC)S(=O)(=O)c1ccc(OCC)cc1`, for which the figures for the Activity in the series listed under Homo sapiens [1], in the series filed under Homo sapiens [2] and in the series with THP-1 were 192%, 156% and 77.7%, respectively.
In the case of `COc1cc(NS(=O)(=O)c2ccc(N)cc2)c(OC)cc1Cl`, the Activity in the series filed under Homo sapiens [1] amounted to 101%; in the series filed under Homo sapiens [2], 103%; with THP-1, 96%.
For `COc1cc(NS(=O)(=O)c2ccc(O)cc2)c(OC)cc1Cl` the same measures were 98%, 104% and 85.2%.
With `CCOc1ccc(S(=O)(=O)N(c2cc(OC)c(Cl)cc2OC)C(C)C)cc1`, the values for the Activity in the series filed under Homo sapiens [1], in the series filed under Homo sapiens [2] and with THP-1 were 76%, 169% and 103.2%, respectively.
Turning to `COc1ccc(S(=O)(=O)Nc2cc(OC)c(Cl)cc2OC)cc1N`, the values for the Activity in the series filed under Homo sapiens [1], in the series listed under Homo sapiens [2] and with THP-1 were 158%, 166% and 77.3%, respectively.
In the case of `COc1cc(NS(=O)(=O)c2ccc(OC)c(Br)c2)c(OC)cc1Cl`, the Activity in the series filed under Homo sapiens [1] turned out to be 87%; in the series filed under Homo sapiens [2], 101%; with THP-1, 85%.
For `CCOc1ccc(S(=O)(=O)N(Cc2ccccc2)c2cc(OC)c(Cl)cc2OC)cc1` the same measures were 181%, 159% and 71.7%.
With `CCOc1ccc(S(=O)(=O)N(CCCC(=O)O)c2cc(OC)c(Cl)cc2OC)cc1`, the Activity in the series filed under Homo sapiens [1] was determined as 230%; in the series listed under Homo sapiens [2] it was 151%; in the series with THP-1, 73.4%.
Turning to `CCCCOc1ccc(S(=O)(=O)Nc2cc(OC)c(Cl)cc2OC)cc1`, the Activity in the series listed under Homo sapiens [1] was 101%; in the series listed under Homo sapiens [2], 106%; in the series on THP-1 it was 95.3%.
As to `CCOc1ccc(S(=O)(=O)N(CC(C)C)c2cc(OC)c(Cl)cc2OC)cc1`, the Activity was 175% in the series filed under Homo sapiens [1], 193% in the series listed under Homo sapiens [2] and 76.7% in the series with THP-1.
Regarding `CCOc1ccc(S(=O)(=O)Nc2cc(OC)c(Br)cc2OC)cc1`, the values for the Activity in the series listed under Homo sapiens [1], in the series filed under Homo sapiens [2] and in the series on THP-1 were 176%, 235% and 68.8%, respectively.
For `CCOc1ccc(S(=O)(=O)N(CCCO)c2cc(OC)c(Cl)cc2OC)cc1` the same measures were 219%, 178% and 68.5%.
For `CCOc1ccc(S(=O)(=O)N(CCCNC(=O)CCCC[C@H]2SC[C@H]3NC(=O)N[C@H]32)c2cc(OC)c(N=[N+]=[N-])cc2OC)cc1` the same measures were 162%, 140% and 73.8%.
For the compound `CNC(=O)c1ccc(S(=O)(=O)Nc2cc(OC)c(Cl)cc2OC)cc1`, the Activity in the series listed under Homo sapiens [1] is 103%; in the series filed under Homo sapiens [2] it was 105%; in the series with THP-1 it was 77%.
As for `COc1cc(NS(=O)(=O)c2ccc(C(N)=O)cc2)c(OC)cc1Cl`, the figures for the Activity in the series listed under Homo sapiens [1], in the series listed under Homo sapiens [2] and with THP-1 were 103%, 94% and 91%, respectively.
As for `COc1cc(NS(=O)(=O)c2ccc(C#N)cc2)c(OC)cc1Cl`, the Activity amounted to 97% in the series filed under Homo sapiens [1], 106% in the series filed under Homo sapiens [2] and 102.9% in the series with THP-1.
For `CCOc1ccc(S(=O)(=O)N(CCCNC(=O)c2ccc(-c3c4ccc(=[N+](C)C)cc-4oc4cc(N(C)C)ccc34)c(C(=O)O)c2)c2cc(OC)c(Cl)cc2OC)cc1`, the Activity came out at 111% in the series listed under Homo sapiens [1], 123% in the series filed under Homo sapiens [2] and 76.9% in the series on THP-1.
On to `CCOc1ccc(S(=O)(=O)Nc2ccc(Cl)cc2OC)cc1`, for which the Activity in the series listed under Homo sapiens [1] came to 141%; in the series listed under Homo sapiens [2], 109%; with THP-1, 78.3%.
Regarding `CCNC(=O)CCCN(c1cc(OC)c(Cl)cc1OC)S(=O)(=O)c1ccc(OCC)cc1`, the Activity in the series listed under Homo sapiens [1] came to 206%; in the series listed under Homo sapiens [2], 137%; in the series with THP-1, 78.2%.
For the compound `CCOc1ccc(S(=O)(=O)N(CCc2ccccc2)c2cc(OC)c(Cl)cc2OC)cc1`, the values for the Activity in the series listed under Homo sapiens [1], in the series filed under Homo sapiens [2] and in the series with THP-1 were 131%, 141% and 44%, respectively.
With `CCOC(=O)c1ccc(S(=O)(=O)Nc2cc(OC)c(Cl)cc2OC)cc1`, the Activity in the series listed under Homo sapiens [1] was 189%; in the series listed under Homo sapiens [2] it was 169%; in the series on THP-1, 70.8%.
As for `COC(=O)c1ccc(S(=O)(=O)Nc2cc(OC)c(Cl)cc2OC)cc1`, the values for the Activity in the series listed under Homo sapiens [1], in the series listed under Homo sapiens [2] and in the series on THP-1 were 191%, 202% and 74.4%, respectively.
Turning to `CCCN(c1cc(OC)c(Cl)cc1OC)S(=O)(=O)c1ccc(OCC)cc1`, the Activity in the series listed under Homo sapiens [1] was found to be 227%; in the series listed under Homo sapiens [2], 199%; in the series with THP-1, 71.6%.
With `CCCOc1ccc(S(=O)(=O)Nc2cc(OC)c(Cl)cc2OC)cc1`, the Activity in the series filed under Homo sapiens [1] is 149%; in the series listed under Homo sapiens [2] it was 125%; in the series on THP-1 it was 71.3%.
Regarding `CCOc1ccc(S(=O)(=O)N(CCCNC(=O)CCCCCNC(=O)c2ccc3c(c2)C(=O)OC32c3ccc(O)cc3Oc3cc(O)ccc32)c2cc(OC)c(Cl)cc2OC)cc1`, the Activity turned out to be 96% in the series filed under Homo sapiens [2] and 98.1% in the series with THP-1.
Consider `CCOc1ccc(S(=O)(=O)Nc2cc(OC)ccc2OC)cc1`, for which the Activity in the series listed under Homo sapiens [1] came to 116%; in the series listed under Homo sapiens [2], 96%; in the series on THP-1, 73.1%.
Regarding `COc1cc(NS(=O)(=O)c2ccc(CNC(=O)OC(C)(C)C)cc2)c(OC)cc1Cl`, the Activity worked out at 100% in the series listed under Homo sapiens [1], 101% in the series listed under Homo sapiens [2] and 109.2% in the series on THP-1.
`COc1cc(NS(=O)(=O)c2ccc(C(=O)O)cc2)c(OC)cc1Cl`: the values for the Activity in the series listed under Homo sapiens [1], in the series listed under Homo sapiens [2] and with THP-1 were 89%, 104% and 98.2%, respectively.
